According to ChEMBL document CHEMBL3352329, “Antifungal activity of resveratrol derivatives against Candida species” (2014):
In brackets after ≈: the same amount, converted by molar mass. Activity calls are given as the source filed them. The rule behind the calls is not given here.

Legend:
Candida albicans [1] = experiment: Antifungal activity against Candida albicans SC5314 ATCC MYA-2876 assessed as growth inhibition after 48 hrs by broth microdilution method; format: functional; details: SC5314 ATCC MYA-2876, 48 h
Procedure, shortened: (§1)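 CLSI broth microdilution with serial 2-fold dilutions in RPMI AutoMod medium. Inoculum from a 0.5 McFarland suspension (10^6 cfu/mL). Plates incubated 48 h at 32 °C, then OD read at 630 nm. MIC95 is the lowest concentration giving 95% growth inhibition versus untreated control. Mean of two independent experiments, each run in triplicate.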

Candida dubliniensis = experiment: Antifungal activity against Candida dubliniensis ATCC MYA-646 assessed as growth inhibition after 48 hrs by broth microdilution method; format: functional; details: ATCC MYA-646, 48 h; procedure, shortened: as §1
Debaryomyces hansenii = experiment: Antifungal activity against Candida famata VKMY-9 assessed as growth inhibition after 48 hrs by broth microdilution method; format: functional; details: VKMY-9, 48 h; procedure, shortened: as §1
Nakaseomyces glabratus = experiment: Antifungal activity against Candida glabrata ATCC 90030 assessed as growth inhibition after 48 hrs by broth microdilution method; format: functional; details: ATCC 90030, 48 h; procedure, shortened: as §1
[2] = tested on: Meyerozyma guilliermondii; experiment: Antifungal activity against Candida guilliermondii ATCC 6260 assessed as growth inhibition after 48 hrs by broth microdilution method; format: functional; details: ATCC 6260, 48 h; procedure, shortened: as §1
[Candida] inconspicua = Antifungal activity against Candida inconspicua clinical isolate assessed as growth inhibition after 48 hrs by broth microdilution method; format: functional; details: Pichia inconspicua; procedure, shortened: as §1
Kluyveromyces marxianus = experiment: Antifungal activity against Candida kefyr clinical isolate assessed as growth inhibition after 48 hrs by broth microdilution method; format: functional; procedure, shortened: as §1
Pichia kudriavzevii = experiment: Antifungal activity against Candida krusei ATCC 6258 assessed as growth inhibition after 48 hrs by broth microdilution method; format: functional; details: ATCC 6258, 48 h; procedure, shortened: as §1
Clavispora lusitaniae = experiment: Antifungal activity against Candida lusitaniae CBS 6936 assessed as growth inhibition after 48 hrs by broth microdilution method; format: functional; details: CBS 6936, 48 h; procedure, shortened: as §1
Pichia norvegensis = experiment: Antifungal activity against Candida norvegensis clinical isolate assessed as growth inhibition after 48 hrs by broth microdilution method; format: functional; procedure, shortened: as §1
Candida parapsilosis = experiment: Antifungal activity against Candida parapsilosis ATCC 22019 assessed as growth inhibition after 48 hrs by broth microdilution method; format: functional; details: Lodderomyces parapsilosis, ATCC 22019, 48 h; procedure, shortened: as §1
Candida tropicalis [3] = experiment: Antifungal activity against Candida tropicalis ATCC MYA-3404/T1 assessed as growth inhibition after 48 hrs by broth microdilution method; format: functional; details: ATCC MYA-3404/T1, 48 h; procedure, shortened: as §1
Candida tropicalis [4] = experiment: Antifungal activity against Candida tropicalis ATCC MYA-3404/T1 assessed as growth inhibition at 300 ug/ml after 48 hrs by broth microdilution method; format: functional, organism-based
Procedure, shortened: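 Broth microdilution per CLSI, serial 2-fold dilutions in RPMI AutoMod medium; inoculum 0.5 McFarland (10^6 cfu/mL). Incubation 48 h at 32 °C, OD 630 nm read; activity judged against untreated control, MIC95 being lowest concentration giving 95% growth inhibition; 300 μg/mL highest concentration tested. Two independent experiments, each in triplicate; mean values.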

Candida albicans [5] = experiment: Antifungal activity against Candida albicans SC5314 ATCC MYA-2876 assessed as growth inhibition at 300 ug/ml after 48 hrs by broth microdilution method; format: functional, organism-based
Procedure, shortened: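 Broth microdilution in RPMI AutoMod medium against SC5314, tested up to 300 μg/mL, the highest concentration used. Inoculum from a 0.5 McFarland suspension (10^6 cfu/mL). Incubated 48 h at 32 °C, growth read as OD at 630 nm. Activity judged as 95% growth inhibition versus control. Two independent experiments, each in triplicate.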

Candida albicans [6] = experiment: Antifungal activity against Candida albicans SC5314 ATCC MYA-2876 assessed as inhibition of hyphal formation at 14 ug/ml after 48 hrs by microscopy; format: functional, organism-based
Procedure, shortened: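 Yeast-to-hyphae transition of SC5314 examined after 48 h at 32 °C in RPMI medium. Cells exposed to 7, 14 or 28 μg/mL alongside untreated control cells. Hyphal formation assessed by comparing cell morphology between treated and control cultures.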

Structure (SMILES) | MIC95 (Candida albicans [1]) | MIC95 (Candida dubliniensis) | MIC95 (Debaryomyces hansenii) | MIC95 (Nakaseomyces glabratus) | MIC95 [2] | MIC95 ([Candida] inconspicua) | MIC95 (Kluyveromyces marxianus) | MIC95 (Pichia kudriavzevii) | MIC95 (Clavispora lusitaniae) | MIC95 (Pichia norvegensis) | MIC95 (Candida parapsilosis) | growth inhibition (GI) (Candida albicans [5]) | further results
COc1ccc(/C=C/c2cc(O)cc(OC)c2)cc1 | 37 µg/mL (≈ 144 µM) | 18 µg/mL (≈ 70.2 µM) | 9 µg/mL (≈ 35.1 µM) | 37 µg/mL (≈ 144 µM) | 18 µg/mL (≈ 70.2 µM) | 37 µg/mL (≈ 144 µM) | 18 µg/mL (≈ 70.2 µM) | 37 µg/mL (≈ 144 µM) | 37 µg/mL (≈ 144 µM) | 37 µg/mL (≈ 144 µM) | 18 µg/mL (≈ 70.2 µM) | – | MIC95 (Candida tropicalis [3]): 27 µg/mL (≈ 105 µM)
COc1cc(O)cc(/C=C/c2ccc(O)cc2)c1 | 300 µg/mL (≈ 1240 µM) | 150 µg/mL (≈ 619 µM) | 18 µg/mL (≈ 74.3 µM) | 300 µg/mL (≈ 1240 µM) | 150 µg/mL (≈ 619 µM) | 300 µg/mL (≈ 1240 µM) | 150 µg/mL (≈ 619 µM) | 300 µg/mL (≈ 1240 µM) | 300 µg/mL (≈ 1240 µM) | 300 µg/mL (≈ 1240 µM) | 300 µg/mL (≈ 1240 µM) | – | growth inhibition (GI) (Candida tropicalis [4]): inactive
CC(=O)Oc1cc(/C=C/c2ccc(O)cc2)cc(OC(C)=O)c1 | – | – | – | – | – | – | – | – | – | – | – | inactive | –
CC(=O)Oc1cc(O)cc(/C=C/c2ccc(O)cc2)c1 | – | – | – | – | – | – | – | – | – | – | – | inactive | –
CC(=O)Oc1ccc(/C=C/c2cc(O)cc(OC(C)=O)c2)cc1 | – | – | – | – | – | – | – | – | – | – | – | inactive | –
CC(=O)Oc1ccc(/C=C/c2cc(OC(C)=O)cc(OC(C)=O)c2)cc1 | – | – | – | – | – | – | – | – | – | – | – | inactive | –
CC(=O)Oc1ccc(/C=C/c2cc(OC(C)=O)cc3c2[C@H](c2cc(OC(C)=O)cc(OC(C)=O)c2)[C@@H](c2ccc(OC(C)=O)cc2)O3)cc1 | – | – | – | – | – | – | – | – | – | – | – | inactive | –
COc1ccc(/C=C/c2cc(OC)cc(OC)c2)cc1 | – | – | – | – | – | – | – | – | – | – | – | inactive | –
OC[C@H]1O[C@@H](Oc2cc(O)cc(/C=C/c3ccc(O)cc3)c2)[C@H](O)[C@@H](O)[C@@H]1O | – | – | – | – | – | – | – | – | – | – | – | inactive | –
Oc1ccc(/C=C/c2cc(O)cc(O)c2)cc1 | – | – | – | – | – | – | – | – | – | – | – | inactive | –
Oc1ccc([C@H]2c3c(O)cc(O)cc3[C@H]3c4c(cc(O)cc4[C@@H]2O)O[C@@H]3c2ccc(O)cc2)cc1 | – | – | – | – | – | – | – | – | – | – | – | inactive | –
Oc1ccc([C@H]2Oc3ccc(/C=C/c4cc(O)cc5c4[C@@H](c4cc(O)cc(O)c4)[C@H](c4ccc(O)cc4)O5)cc3[C@@H]2c2cc(O)cc3c2[C@H](c2cc(O)cc(O)c2)[C@@H](c2ccc(O)cc2)O3)cc1 (mixture of isomers) | 300 µg/mL | 150 µg/mL | 18 µg/mL | 300 µg/mL | 150 µg/mL | 300 µg/mL | 150 µg/mL | 300 µg/mL | 300 µg/mL | 300 µg/mL | 300 µg/mL | – | growth inhibition (GI) (Candida tropicalis [4]): inactive
COc1ccc(/C=C/c2cc(OC)cc3c2[C@H](c2cc(OC)cc(OC)c2)[C@@H](c2ccc(OC)cc2)O3)cc1 (relative stereo) | – | – | – | – | – | – | – | – | – | – | – | inactive | –
Oc1ccc(/C=C/c2cc(O)cc3c2[C@H](c2cc(O)cc(O)c2)[C@@H](c2ccc(O)cc2)O3)cc1 (relative stereo) | – | – | – | – | – | – | – | – | – | – | – | inactive | –
Nc1nc(=O)[nH]cc1F [FLUCYTOSINE] | 2 µg/mL (≈ 15.5 µM) | 2 µg/mL (≈ 15.5 µM) | 2 µg/mL (≈ 15.5 µM) | 4 µg/mL (≈ 31 µM) | 2 µg/mL (≈ 15.5 µM) | 4 µg/mL (≈ 31 µM) | 4 µg/mL (≈ 31 µM) | 4 µg/mL (≈ 31 µM) | 2 µg/mL (≈ 15.5 µM) | 4 µg/mL (≈ 31 µM) | 4 µg/mL (≈ 31 µM) | – | MIC95 (Candida tropicalis [3]): 4 µg/mL (≈ 31 µM)
COc1cc(/C=C/c2ccc(O)cc2)cc(OC)c1 [PTEROSTILBENE] | 28 µg/mL (≈ 109 µM) | 14 µg/mL (≈ 54.6 µM) | 7 µg/mL (≈ 27.3 µM) | 28 µg/mL (≈ 109 µM) | 7 µg/mL (≈ 27.3 µM) | 28 µg/mL (≈ 109 µM) | 14 µg/mL (≈ 54.6 µM) | 28 µg/mL (≈ 109 µM) | 28 µg/mL (≈ 109 µM) | 28 µg/mL (≈ 109 µM) | 14 µg/mL (≈ 54.6 µM) | – | MIC95 (Candida tropicalis [3]): 28 µg/mL (≈ 109 µM); inhibition (Candida albicans [6]): Active
COc1ccc(/C=C/c2cc(O)cc(O)c2)cc1 [RESVERATROL 4'-METHYL ETHER] | 150 µg/mL (≈ 619 µM) | 150 µg/mL (≈ 619 µM) | 18 µg/mL (≈ 74.3 µM) | 150 µg/mL (≈ 619 µM) | 150 µg/mL (≈ 619 µM) | 300 µg/mL (≈ 1240 µM) | 150 µg/mL (≈ 619 µM) | 150 µg/mL (≈ 619 µM) | 300 µg/mL (≈ 1240 µM) | 75 µg/mL (≈ 310 µM) | 300 µg/mL (≈ 1240 µM) | – | MIC95 (Candida tropicalis [3]): 300 µg/mL (≈ 1240 µM)
